How the values were obtained:
[1] = Ratio of steady state drug level in brain to plasma in MDR1A/B FVB mouse at 0.6 mg/h/kg, ip administered as infusion after 48 hrs by LC-MS/MS analysis; type: ADME, organism-based; settings: read-out: BPR
Method in brief: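 Male FVB Mdr1a/b−/− mice, 8–10 weeks, n = 4. Erlotinib given by constant i.p. infusion at 0.6 mg/h/kg for 48 h to steady state. Brain and plasma by LC-MS/MS after homogenizing brain in 3 volumes 5% BSA/PBS; brain values corrected for residual vascular blood (plasma space 1.4% of brain). Mean ± S.D.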

[2] = Ratio of steady state drug level in brain to plasma in MDR1A/B/BCRP1 FVB mouse at 0.6 mg/h/kg, ip administered as infusion after 48 hrs by LC-MS/MS analysis; type: ADME, organism-based; settings: read-out: BPR
Method in brief: (§1)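 Male FVB mice, 8–10 weeks old, n = 4 per genotype. Continuous intraperitoneal infusion for 48 hours to steady state. Plasma obtained by centrifuging blood. Brain homogenized in 3 volumes of ice-cold 5% BSA in PBS. Erlotinib measured by LC-MS/MS with tyrphostin AG1478 internal standard. Brain values corrected for residual vascular blood, taking plasma space as 1.4% of brain. Mean ± S.D.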

[3] = Drug uptake in tumor rim of Rowett rat orthotopically xenografted with human U87 cells at 20 mg/kg/day for 3 days by LC-MS/MS analysis in presence of elacridar; type: ADME, organism-based, U-87MG ATCC; settings: in vivo, 72 h
Method in brief: (§2)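 U87-EGFR orthotopic rat xenografts (3 weeks' tumor growth) received oral erlotinib in 0.5% methylcellulose daily for 3 days. Elacridar 10 mg/kg was given intravenously via the jugular vein 30 minutes before each erlotinib dose. Sacrifice was 30 minutes after the last dose, followed by saline perfusion. Tumor core, rim and contralateral brain were dissected and analyzed by LC-MS/MS; n = 4 per group, mean ± S.D.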

[4] = test system: Brain; experiment: Drug uptake in brain of Rowett rat orthotopically xenografted with human U87 cells at 20 mg/kg/day for 3 days by LC-MS/MS analysis in presence of elacridar; type: ADME, organism-based, U-87MG ATCC; settings: in vivo, 72 h; method in brief: as §2
[5] = Drug uptake in tumor core of Rowett rat orthotopically xenografted with human U87 cells at 20 mg/kg/day, po for 5 days by LC-MS/MS analysis; type: ADME, organism-based, U-87MG ATCC; parameters: route oral; settings: read-out: Drug uptake
Method in brief: (§3)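 Rats received intracerebral U87 cells overexpressing wild-type EGFR (2.5 × 10^5 cells, right frontal, stereotaxic); tumors grew for 3 weeks. Erlotinib in 0.5% methylcellulose was given by oral gavage daily for 5 days. Sacrifice was 30 minutes after the last dose, with saline cardiac perfusion in the perfused group. Tissue was visually split into tumor core, adjacent rim and contralateral hemisphere. LC-MS/MS; n = 6.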

[6] = Drug uptake in tumor rim of Rowett rat orthotopically xenografted with human U87 cells at 20 mg/kg/day, po for 5 days by LC-MS/MS analysis; type: ADME, organism-based, U-87MG ATCC; parameters: route oral; settings: read-out: Drug uptake; method in brief: as §3
[7] = Drug uptake in brain of Rowett rat orthotopically xenografted with human U87 cells at 20 mg/kg/day, po for 5 days by LC-MS/MS analysis; type: ADME, organism-based, U-87MG ATCC; parameters: route oral; settings: read-out: Drug uptake; method in brief: as §3
[8] = test system: Nucleic Acid; experiment: Ratio of drug level in tumor core to tumor rim in Rowett rat orthotopically xenografted with human U87 cells at 20 mg/kg/day, po for 5 days by LC-MS/MS analysis; type: ADME, organism-based, U-87MG ATCC; parameters: route oral; settings: in vivo, 120 h
Method in brief: (§4)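 U87 cells (wild-type EGFR-transfected) inoculated into right frontal brain of anesthetized rats, 2.5 × 10^5 cells; tumor grown 3 weeks. Erlotinib 20 mg/kg/day in 0.5% methylcellulose by oral gavage for 5 days; sacrifice 30 min after last dose, with or without cardiac saline perfusion; tissue visually dissected into tumor core, rim, contralateral hemisphere; LC-MS/MS; n = 6 per group.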

[9] = test system: Nucleic Acid; experiment: Ratio of drug level in tumor core to brain contralateral hemisphere in Rowett rat orthotopically xenografted with human U87 cells at 20 mg/kg/day, po for 5 days by LC-MS/MS analysis; type: ADME, organism-based, U-87MG ATCC; parameters: route oral; settings: in vivo, 120 h; method in brief: as §4
[10] = Ratio of drug level in tumor core to plasma in Rowett rat orthotopically xenografted with human U87 cells at 20 mg/kg/day, po for 5 days by LC-MS/MS analysis; type: ADME, organism-based, U-87MG ATCC; parameters: route oral; method in brief: as §3
[11] = Half life in mouse; type: ADME, organism-based; settings: in vivo
[12] = Drug uptake at steady state in wild-type FVB mouse brain at 0.6 mg/h/kg, ip administered as infusion after 48 hrs by LC-MS/MS analysis; type: ADME, organism-based; settings: read-out: Drug uptake; method in brief: as §1
[13] = Plasma concentration at steady state in wild-type FVB mouse at 0.6 mg/h/kg, ip administered as infusion after 48 hrs by LC-MS/MS analysis; type: ADME, organism-based; settings: read-out: Cpss; method in brief: as §1
[14] = Plasma concentration at steady state in BCRP1 knock-out FVB mouse at 0.6 mg/h/kg, ip administered as infusion after 48 hrs by LC-MS/MS analysis; type: ADME, organism-based; settings: read-out: Cpss; method in brief: as §1
[15] = Plasma concentration at steady state in MDR1A/B knock-out FVB mouse at 0.6 mg/h/kg, ip administered as infusion after 48 hrs by LC-MS/MS analysis; type: ADME, organism-based; settings: read-out: Cpss; method in brief: as §1
[16] = Plasma concentration at steady state in MDR1A/B/BCRP1 knock-out FVB mouse at 0.6 mg/h/kg, ip administered as infusion after 48 hrs by LC-MS/MS analysis; type: ADME, organism-based; settings: read-out: Cpss; method in brief: as §1
[17] = Drug uptake at steady state in BCRP1 knock-out FVB mouse brain at 0.6 mg/h/kg, ip administered as infusion after 48 hrs by LC-MS/MS analysis; type: ADME, organism-based; settings: read-out: Drug uptake; method in brief: as §1
[18] = Drug uptake at steady state in MDR1A/B knock-out FVB mouse brain at 0.6 mg/h/kg, ip administered as infusion after 48 hrs by LC-MS/MS analysis; type: ADME, organism-based; settings: read-out: Drug uptake; method in brief: as §1
[19] = Drug uptake at steady state in MDR1A/B/BCRP1 knock-out FVB mouse brain at 0.6 mg/h/kg, ip administered as infusion after 48 hrs by LC-MS/MS analysis; type: ADME, organism-based; settings: read-out: Drug uptake; method in brief: as §1
[20] = Ratio of steady state drug level in brain to plasma in wild-type FVB mouse at 0.6 mg/h/kg, ip administered as infusion after 48 hrs by LC-MS/MS analysis; type: ADME, organism-based; settings: read-out: BPR; method in brief: as §1
[21] = Ratio of steady state drug level in brain to plasma in BCRP1 FVB mouse at 0.6 mg/h/kg, ip administered as infusion after 48 hrs by LC-MS/MS analysis; type: ADME, organism-based; settings: read-out: BPR; method in brief: as §1
[22] = Ratio of drug level in tumor rim to plasma in Rowett rat orthotopically xenografted with human U87 cells at 20 mg/kg/day, po for 5 days by LC-MS/MS analysis; type: ADME, organism-based, U-87MG ATCC; parameters: route oral; method in brief: as §3
[23] = Ratio of drug level in brain contralateral hemisphere to plasma in Rowett rat orthotopically xenografted with human U87 cells at 20 mg/kg/day, po for 5 days by LC-MS/MS analysis; type: ADME, organism-based, U-87MG ATCC; parameters: route oral; settings: read-out: BPR; method in brief: as §4
[24] = Ratio of drug level in tumor core to plasma in Rowett rat orthotopically xenografted with human U87 cells at 20 mg/kg/day for 3 days by LC-MS/MS analysis in presence of elacridar; type: ADME, organism-based, U-87MG ATCC; settings: with elacridar (dose not stated)
Method in brief: (§5)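 U87 cells (wild-type EGFR-transfected) inoculated into right frontal brain of anesthetized rats, 2.5 × 10^5 cells; tumor grown 3 weeks. Erlotinib 20 mg/kg/day in 0.5% methylcellulose by gavage for 3 days; elacridar 10 mg/kg i.v. into jugular vein 30 min before each dose. Sacrifice 30 min after last dose, saline perfusion, brain dissected into tumor core, rim, contralateral hemisphere; plasma and homogenate by LC-MS/MS; n = 4 per group.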

[25] = Drug uptake in tumor core of Rowett rat orthotopically xenografted with human U87 cells at 20 mg/kg/day for 3 days by LC-MS/MS analysis in presence of elacridar; type: ADME, organism-based, U-87MG ATCC; settings: in vivo, 72 h; method in brief: as §2
[26] = Ratio of drug level in tumor rim to plasma in Rowett rat orthotopically xenografted with human U87 cells at 20 mg/kg/day for 3 days by LC-MS/MS analysis in presence of elacridar; type: ADME, organism-based, U-87MG ATCC; settings: with elacridar (dose not stated); method in brief: as §5
[27] = Ratio of drug level in brain contralateral hemisphere to plasma in Rowett rat orthotopically xenografted with human U87 cells at 20 mg/kg/day for 3 days by LC-MS/MS analysis in presence of elacridar; type: ADME, organism-based, U-87MG ATCC; settings: with elacridar (dose not stated), read-out: BPR; method in brief: as §5
[28] = Drug uptake in tumor core of Rowett rat orthotopically xenografted with human U87 cells at 20 mg/kg/day for 3 days by LC-MS/MS analysis in presence of elacridar relative to elacridar non-treated control; type: ADME, organism-based, U-87MG ATCC; settings: in vivo, 72 h; method in brief: as §5
[29] = Drug uptake in tumor rim of Rowett rat orthotopically xenografted with human U87 cells at 20 mg/kg/day for 3 days by LC-MS/MS analysis in presence of elacridar relative to elacridar non-treated control; type: ADME, organism-based, U-87MG ATCC; settings: in vivo, 72 h; method in brief: as §5
[30] = test system: Brain; experiment: Drug uptake in brain of Rowett rat orthotopically xenografted with human U87 cells at 20 mg/kg/day for 3 days by LC-MS/MS analysis in presence of elacridar relative to elacridar non-treated control; type: ADME, organism-based, U-87MG ATCC; settings: in vivo, 72 h; method in brief: as §5

Compound: C#Cc1cccc(Nc2ncnc3cc(OCCOC)c(OCCOC)cc23)c1.Cl [ERLOTINIB HYDROCHLORIDE]
- Kp at 48 h [1]: 0.09
- Kp at 48 h [2]: 0.62
- Drug uptake [3]: Active
- Drug uptake [4]: Active
- concentration at 120 h [5]: 1830 ng/g
- concentration at 120 h [6]: 390 ng/g
- concentration at 120 h [7]: 370 ng/g
- Ratio [8]: 4.7
- Ratio [9]: 5
- Kp at 120 h [10]: 0.51
- half-life [11]: 1 h
- concentration at 48 h [12]: 4.3 ng/g
- concentration at 48 h [13]: 72 ng/mL
- concentration at 48 h [14]: 71 ng/mL
- concentration at 48 h [15]: 81 ng/mL
- concentration at 48 h [16]: 99 ng/mL
- concentration at 48 h [17]: 4.9 ng/g
- concentration at 48 h [18]: 12 ng/g
- concentration at 48 h [19]: 34 ng/g
- Kp at 48 h [20]: 0.02
- Kp at 48 h [21]: 0.07
- Kp at 120 h [22]: 0.1
- Kp at 120 h [23]: 0.09
- Kp at 72 h [24]: 1
- Drug uptake [25]: Active
- Kp at 72 h [26]: 1
- Kp at 72 h [27]: 1
- fold change (FC) [28]: 4
- fold change (FC) [29]: 12
- fold change (FC) [30]: 12
